This note sets out measurements from ChEMBL document CHEMBL3797163, “Tryptic Stability of Synthetic Bactenecin Derivatives Is Determined by the Side Chain Length of Cationic Residues and the Peptide Conformation” (J Med Chem, 2016).

The test system of one data set is Acinetobacter baumannii. Kind of data set: Antimicrobial activity against Acinetobacter baumannii ATCC 17978 incubated overnight by microdilution method. It counts as functional. The procedure, abridged: (§1)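 Broth microdilution in Mueller-Hinton broth. Peptides were serially diluted 2-fold in water at twice the final concentration, then mixed 1:1 with bacteria in 2× MHB to a final 2˗7 × 10^5 CFU/mL. Plates were incubated overnight at 37 °C. MIC was taken as the lowest concentration showing no growth.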

Data set [1] is described as follows: Stability of compound assessed as bovine trypsin mediated degradation at 2 to 5 mM after 2 hrs by HPLC/MS analysis. It counts as ADME, Bos taurus. As to conditions: cattle, isolated protein, 5000 µM. The method in brief: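 Bovine pancreatic trypsin (salt-free) was freshly dissolved at 1 mg per 50 mL in 0.1 M NH4HCO3, pH 8.2, and added to peptide, which was diluted from 2˗5 mM stocks to a final 60 µM. Reactions were shaken at 37 °C and sampled at 2 h and 24 h. Aliquots were quenched with acetic acid/TFA and analysed by RP-HPLC (C18, 220 nm) and direct-injection ESI-MS. No-enzyme samples served as controls.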

The next data set has as its system Staphylococcus aureus. Kind of data set: Antimicrobial activity against Staphylococcus aureus C622 incubated overnight by microdilution method. It counts as functional. The method in brief:
as §1

The subject of a further data set is Bacillus subtilis. Kind of data set: Antimicrobial activity against Bacillus subtilis C626 incubated overnight by microdilution method. It counts as functional. The procedure, abridged:
as §1
(In general: Broth dilution looks for growth in wells or tubes with falling amounts of substance.)

The test system of the next data set is Escherichia coli. Kind of data set: Antimicrobial activity against Escherichia coli O157:H7 incubated overnight by microdilution method. The data set is classed as functional. The procedure, abridged: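 Broth microdilution in Mueller-Hinton broth. Peptides were serially diluted twofold in water at 2× final concentration and mixed 1:1 with bacteria in 2× MHB, giving a final inoculum of 2-7 × 10^5 CFU/mL. Plates were incubated overnight at 37 °C. MIC was read as the lowest concentration with no visible growth.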

≈ marks a conversion by molar mass, not a printed value. Square brackets hold non-standard residues; d marks the D form. Peptide text beside a SMILES is read from it. hArg = N=C(N)NCCCC[C@H](N)C(=O)O; Orn = NCCC[C@H](N)C(=O)O

The MIC is the least concentration at which growth counts as inhibited. A lower MIC goes with greater potency. In the case of `CC[C@H](C)[C@H](NC(=O)[C@H](Cc1c[nH]c2ccccc12)NC(=O)[C@H](CCCN)NC(=O)[C@H](Cc1c[nH]c2ccccc12)NC(=O)[C@H](Cc1c[nH]c2ccccc12)NC(=O)[C@H](CCCCNC(=N)N)NC(=O)[C@@H](N)CCCN)C(=O)N[C@@H](CCCCNC(=N)N)C(=O)N[C@@H](Cc1c[nH]c2ccccc12)C(N)=O` (H-[Orn][hArg]WW[Orn]WI[hArg]W-NH2), the MIC against Acinetobacter baumannii worked out at 5 µM (≈ 7.22 µg/mL); in the data set on Staphylococcus aureus, 5 µM (≈ 7.22 µg/mL); against Bacillus subtilis, 20 µM (≈ 28.9 µg/mL); with Escherichia coli, 1.25 µM (≈ 1.8 µg/mL). Also, in data set [1], the Stability entry was “Unstable”.

In the case of `CC[C@H](C)[C@H](NC(=O)[C@H](Cc1c[nH]c2ccccc12)NC(=O)[C@H](CCCCNC(=N)N)NC(=O)[C@H](Cc1c[nH]c2ccccc12)NC(=O)[C@H](Cc1c[nH]c2ccccc12)NC(=O)[C@H](CCCCNC(=N)N)NC(=O)[C@@H](N)CCCCNC(=N)N)C(=O)N[C@@H](CCCCNC(=N)N)C(=O)N[C@@H](Cc1c[nH]c2ccccc12)C(N)=O` (H-[hArg][hArg]WW[hArg]WI[hArg]W-NH2), the MIC came to 5 µM (≈ 7.78 µg/mL) with Acinetobacter baumannii, 2.5 µM (≈ 3.89 µg/mL) against Staphylococcus aureus, 5 µM (≈ 7.78 µg/mL) against Bacillus subtilis and 2.5 µM (≈ 3.89 µg/mL) against Escherichia coli. The Stability result in data set [1] is given as “Unstable”.
